For one data set, the system named is HeLa. Description: Cytotoxicity against human HeLa cells. Particulars: for IC50: Homo sapiens, HeLa, read-out: IC50. The class given is functional, cell-based.
Another data set deals with NHDF. Description: Cytotoxicity against HDF cells. Type of data set: cell-based, Homo sapiens. The settings on record: Homo sapiens, NHDF; read-out: IC50.
A short description of data set [1]: Antioxidant activity assessed as trolox equivalent of ABTS radical scavenging activity measured after 1 hr by UV-vis spectrophotometric method. The class given is functional. The method, boiled down:
(§1)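 ABTS cation-radical decolorization was read spectrophotometrically as the fall in absorbance after 1 h. Trolox was the reference. TEAC was taken as the ratio of concentration-response slopes, test/Trolox, and IC50 was also derived. Data are mean ± SEM, n = 3.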

The nature of data set [2]: Antioxidant activity assessed as AAPH scavenging activity by measuring residual fluorescence at 10 uM measured at 1 min interval for 30 mins by ORAC fluorescein assay relative to control. Type of data set: functional. The gist of the method:
(§2)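 ORAC-FL assay with fluorescein as the probe and AAPH as the peroxyl radical generator. The loss of fluorescence over time was followed, and the result is given as % fluorescence restored at 10 and 50 µM. Each value is the mean of two independent experiments.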

Data set [3] is described as follows: Antioxidant activity assessed as AAPH scavenging activity by measuring residual fluorescence at 50 uM measured at 1 min interval for 30 mins by ORAC fluorescein assay relative to control. The class given is functional. The gist of the method:
as §2

Data set [4] concerns Rattus norvegicus. Description: Antiinflammatory activity in rat model of carrageenan-induced paw edema assessed as inhibition of hind paw swelling at 15 mg/kg, ip measured after 3 hrs relative to control. The class given is functional. A general note: In the carrageenan paw model, swelling and tenderness develop within hours.
For data set [5], the system named is Rattus norvegicus. Description: Antiinflammatory activity in rat model of carrageenan-induced paw edema assessed as inhibition of hind paw swelling at 15 mg/kg, ip measured after 5 hrs. Type of data set: functional, organism-based.
Data set [6] relates to Mycobacterium tuberculosis. The experiment in a line: Antitubercular activity against Mycobacterium tuberculosis H37Rv. The class given is functional. The gist of the method: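 Mycobacterium tuberculosis strain H37Rv; minimum inhibitory concentration (MIC) taken as the lowest level needed to inhibit bacterial growth; isoniazid and pyrazinamide served as reference drugs.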

The nature of data set [7]: Antioxidant activity assessed as ABTS radical scavenging activity measured after 1 hr by UV-vis spectrophotometric method. The class given is functional. The gist of the method: as §1
Another data set has as its system Trichophyton rubrum. The experiment in a line: Antifungal activity against Trichophyton rubrum. The class given is functional.
In another data set the test system is Nannizzia gypsea. Description: Antifungal activity against Trichophyton gypseum. Type of data set: functional.
The subject of another data set is Trichophyton tonsurans. The experiment in a line: Antifungal activity against Trichophyton tonsurans. Type of data set: functional.
The test system of a further data set is Trichophyton violaceum. The experiment in a line: Antifungal activity against Trichophyton violaceum. The class given is functional.
Data set [8] deals with Trichophyton interdigitale. The experiment in a line: Antifungal activity against Trichophyton mentagrophytes var. interdigitale. The class given is functional.
The test system of another data set is Microsporum canis. The experiment in a line: Antifungal activity against Microsporum canis. Type of data set: functional.
The test system of another data set is Candida albicans. The experiment in a line: Antifungal activity against Candida albicans. Type of data set: functional.
Another data set deals with Epidermophyton floccosum. The experiment in a line: Antifungal activity against Epidermophyton floccosum. The class given is functional.
In another data set the test system is Neisseria gonorrhoeae. Description: Antibacterial activity against Neisseria gonorrhoeae. The class given is functional.
In another data set the test system is Escherichia coli. Description: Antibacterial activity against Escherichia coli. The class given is functional.
The test system of a further data set is Klebsiella pneumoniae. Description: Antibacterial activity against Klebsiella pneumoniae. Type of data set: functional.
Another data set relates to Citrobacter braakii. The experiment in a line: Antibacterial activity against Citrobacter braakii. The class given is functional.
For another data set, the system named is Proteus vulgaris. Description: Antibacterial activity against Proteus vulgaris. Type of data set: functional.
The test system of a further data set is Serratia marcescens. The experiment in a line: Antibacterial activity against Serratia marcescens. The class given is functional.
A further data set relates to Shigella flexneri. Description: Antibacterial activity against Shigella flexneri. The class given is functional.
For a further data set, the system named is Pseudomonas aeruginosa. The experiment in a line: Antibacterial activity against Pseudomonas aeruginosa. Type of data set: functional.
Another data set deals with Streptococcus pyogenes. The experiment in a line: Antibacterial activity against Streptococcus pyogenes. Type of data set: functional.
The next data set relates to Staphylococcus aureus. The experiment in a line: Antibacterial activity against Staphylococcus aureus. The class given is functional.
The subject of data set [9] is Erythrocyte. The experiment in a line: Antioxidant activity in human erythrocytes assessed as protection against AAPH-induced hemolysis at 50 uM preincubated for 20 mins followed by AAPH addition and measured after 2 hrs by spectrophotometric method relative to control. Type of data set: functional. Particulars: time 140 min, 2.333 h. The gist of the method:
(§3)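 Erythrocyte hemolysis assay with AAPH as the free-radical initiator, testing 50 and 400 µM. Results are expressed as relative protection of membranes against oxidative damage, each the mean of two independent experiments.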

The subject of data set [10] is Erythrocyte. Description: Antioxidant activity in human erythrocytes assessed as protection against AAPH-induced hemolysis at 400 uM preincubated for 20 mins followed by AAPH addition and measured after 2 hrs by spectrophotometric method relative to control. The settings on record: time 140 min, 2.333 h. Type of data set: functional. The method, boiled down:
as §3

Data set [11] has as its system Rattus norvegicus. Description: Analgesic activity in rat assessed as prolongation of latency period at 15 mg/kg, ip measured after 1 hr by hot-plate test relative to control. Type of data set: functional. The method, boiled down:
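Hot-plate test in rats. Compounds were given by intraperitoneal injection. Latency was read at 1 h and, for some compounds, also at 2 h after dosing. Results are expressed as % prolongation of the latent period versus vehicle-treated control. Significance was given as p-values.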

Data set [12] in a line: Selectivity index, ratio of IC50 for HDF cells to IC50 for human HeLa cells. Type of data set: toxicity. The settings on record: HDF cells versus HeLa cells, read-out: Ratio IC50.

Converted amounts (≈) assume the structure as drawn. “And” between values parts separate entries of the source, which are not always exact repeats. Equal entries are not always repeated. The source made the active and inactive calls. The calls are words filed in the database; no cut-off is given here.

Data on 10 compounds can be found in ChEMBL document CHEMBL4765448, “Multiple biological active 4-aminopyrazoles containing trifluoromethyl and their 4-nitroso-precursors: Synthesis and evaluation” (Eur J Med Chem, 2020).

The IC50 is the point on the concentration scale where inhibition reaches its midpoint. One may read the MIC as the least concentration at which growth counts as inhibited. Low readings indicate greater potency, high ones weaker potency.

In the case of `COc1cccc2c1C(=O)c1c(O)c3c(c(O)c1C2=O)C[C@@](O)(C(=O)CO)C[C@@H]3O[C@H]1C[C@H](N)[C@H](O)[C@H](C)O1` [DOXORUBICIN], the IC50 with HeLa was determined as 4.25 µM; in the data set with NHDF, 2.72 µM.

With `Nc1c(C(F)(F)F)n[nH]c1-c1ccccc1`, the Activity is 0.58 equiv and 1.35 equiv in data set [1]; 63.1% and 59.7% in data set [2]; 60.2% and 62.8% in data set [3]; “Dose-dependent effect” in the data set on HeLa. The inhibition result in the data set with Rattus norvegicus [4] is “inactive”. Also, the result with Rattus norvegicus [5] was Active.

Regarding `NNC(=O)c1ccncc1` [ISONIAZID], the lowest concentration to inhibit growth in [6] (MIC) was 0.15 µg/mL (≈ 1.09 µM).

Regarding `Cc1c(C)c2c(c(C)c1O)CCC(C)(C(=O)O)O2` (stereo unspecified) [TROLOX], the Activity in [1] worked out at 1 equiv. Further, the IC50 in data set [7] is 20.1 µM.

Regarding `NC(=O)c1cnccn1` [PYRAZINAMIDE], the MIC in data set [6] is 12.5 µg/mL (≈ 102 µM).

For the compound `OC(Cn1cncn1)(Cn1cncn1)c1ccc(F)cc1F` [FLUCONAZOLE], the MIC was 6.25 µg/mL (≈ 20.4 µM) against Trichophyton rubrum; 12.5 µg/mL (≈ 40.8 µM) with Nannizzia gypsea; more than 100 µg/mL in the data set with Trichophyton tonsurans; 100 µg/mL (≈ 327 µM) with Trichophyton violaceum; more than 100 µg/mL in data set [8]; 100 µg/mL (≈ 327 µM) in the data set with Microsporum canis. This compound gave an MIC in the data set on Candida albicans of more than 100 µg/mL.

For `CCC(C)n1ncn(-c2ccc(N3CCN(c4ccc(OCC5COC(Cn6cncn6)(c6ccc(Cl)cc6Cl)O5)cc4)CC3)cc2)c1=O` (stereo unspecified) [ITRACONAZOLE], the MIC was 0.06 µg/mL (≈ 0.085 µM) against Trichophyton rubrum; 0.06 µg/mL (≈ 0.085 µM) against Nannizzia gypsea; 0.19 µg/mL (≈ 0.269 µM) in the data set with Trichophyton tonsurans; 0.19 µg/mL (≈ 0.269 µM) with Trichophyton violaceum; 0.095 µg/mL (≈ 0.135 µM) in [8]; 0.19 µg/mL (≈ 0.269 µM) against Epidermophyton floccosum. Moreover, the MIC in the data set with Microsporum canis and in the data set with Candida albicans was more than 100 µg/mL each time.

Take `Cn1nc(C(F)(F)F)c(N)c1-c1ccco1`: the Activity in [1] was 0.04 equiv. Moreover, the result in the data set with Rattus norvegicus [5] was Active.

Take `Cc1ccc(-c2c(N)c(C(F)(F)F)nn2-c2ccc(S(N)(=O)=O)cc2)cc1.Cl`: the MIC is 250 µg/mL against Neisseria gonorrhoeae; more than 250 µg/mL with Escherichia coli; more than 250 µg/mL with Klebsiella pneumoniae; more than 250 µg/mL in the data set with Citrobacter braakii; more than 250 µg/mL against Proteus vulgaris; more than 250 µg/mL in the data set on Serratia marcescens. For the same compound, the MIC in the data set on Shigella flexneri was more than 250 µg/mL; in the data set with Pseudomonas aeruginosa, more than 250 µg/mL; against Streptococcus pyogenes it was more than 250 µg/mL; against Staphylococcus aureus, more than 250 µg/mL; against Trichophyton rubrum it was 200 µg/mL; against Nannizzia gypsea, more than 200 µg/mL. In addition, the MIC against Trichophyton tonsurans is more than 200 µg/mL; against Trichophyton violaceum it was more than 200 µg/mL; in [8], 200 µg/mL; against Epidermophyton floccosum, 200 µg/mL; in the data set on Microsporum canis it was 200 µg/mL; with Candida albicans, more than 200 µg/mL. For the same compound, the Activity stood at 14.6% in data set [2] and 47.1% in data set [3]. The “fold change (FC)” value in the data set on Erythrocyte [9] came out at 1.18; in the data set with Erythrocyte [10], 1.17. The result with Rattus norvegicus [11] was inactive. Also, the result in the data set on Rattus norvegicus [5] was Active.

Regarding `CC[C@@]1(O)C(=O)OCc2c1cc1n(c2=O)Cc2cc3ccccc3nc2-1` [CAMPTOTHECIN], the IC50 in the data set with HeLa was 1.66 µM; in the data set on NHDF it was 5.38 µM. Besides, the selectivity ratio in [12] was 3.24.
